Assay results: the array DNA melting data of Ke et al. (doi:10.1101/2024.01.08.574731)

Key:
[1] = folding enthalpy; higher = less favourable; fluorescence melt of hairpins on a sequencing array, two-state fit; settings: sodium 0.088 M
Summary of the method: (§1)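 Folding enthalpy and melting temperature were estimated with bootstrapped two-state fits and combined across four replicates by inverse-variance weighting, with fitted temperatures raised by 9.35 °C to match UV melts. The data were Cy3 fluorescence of library hairpins, with annealed Cy3 and quencher oligos, on a sequenced MiSeq flow cell in 50 mM Na-HEPES pH 8.0, 25 mM NaCl, imaged in 2.5 °C steps up to 60 °C and normalised to pre-quench Cy3 and control constructs.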

[2] = melting temperature; fluorescence melt of hairpins on a sequencing array, two-state fit, raised by 9.35 °C to match UV melts; settings: sodium 0.088 M
Summary of the method: as §1

GTAAAAACGAAAGTTTAC (((..(((....))))))
folding enthalpy [1]: -11.4 kcal/mol | Tm [2]: 27.8 °C

GTAAAACGAAAGTTCTAC (((.(((....))).)))
folding enthalpy [1]: -13.9 kcal/mol | Tm [2]: 27.6 °C

GTAAAACGAAAGTTTAC (((.(((....))))))
folding enthalpy [1]: -17.4 kcal/mol | Tm [2]: 35.2 °C

GTAAACGAAAGTTTAC ((((((....))))))
folding enthalpy [1]: -35.2 kcal/mol | Tm [2]: 56 °C

GTAAAGCGAAAGCTGTAC (((.(((....))).)))
folding enthalpy [1]: -20.4 kcal/mol | Tm [2]: 44.4 °C

GTAAAGGCGAAAGCCTAC (((..(((....))))))
folding enthalpy [1]: -10 kcal/mol | Tm [2]: 35 °C

GTAAATGGAAACGTTTAC (((((.(....).)))))
folding enthalpy [1]: -32.9 kcal/mol | Tm [2]: 35 °C

GTAACAGGAAACTGCTAC (((.(((....))).)))
folding enthalpy [1]: -29.1 kcal/mol | Tm [2]: 32 °C

GTAACCGAAAGGTCTAC ((((((....))).)))
folding enthalpy [1]: -13.4 kcal/mol | Tm [2]: 35.5 °C

GTAACCGAAAGGTTGTAC ((((((....)))..)))
folding enthalpy [1]: -10.4 kcal/mol | Tm [2]: 33.4 °C

GTAACTGGAAACAGTTGC (.(((((....))))).)
folding enthalpy [1]: -26.6 kcal/mol | Tm [2]: 47.4 °C

GTAAGACCGAAAGGTTAC (((..(((....))))))
folding enthalpy [1]: -13.8 kcal/mol | Tm [2]: 30.3 °C

GTAAGACGAAAGTCATAC (((.(((....))).)))
folding enthalpy [1]: -20.6 kcal/mol | Tm [2]: 39.1 °C

GTAAGACGAAAGTCCTAC (((.(((....))).)))
folding enthalpy [1]: -15.7 kcal/mol | Tm [2]: 34.7 °C

GTAAGCCGAAAGGCATAC (((.(((....))).)))
folding enthalpy [1]: -18.4 kcal/mol | Tm [2]: 46.6 °C

GTAAGCCGAAAGGCGTAC (((.(((....))).)))
folding enthalpy [1]: -14.1 kcal/mol | Tm [2]: 54.4 °C

GTAAGCGAAAGCTACTAC ((((((....)))..)))
folding enthalpy [1]: -14.1 kcal/mol | Tm [2]: 47.5 °C

GTAAGCGAAAGCTCTTAC ((((((....)))..)))
folding enthalpy [1]: -12.7 kcal/mol | Tm [2]: 33.2 °C

GTAAGCGAAAGCTGCTAC ((((((....)))..)))
folding enthalpy [1]: -12.7 kcal/mol | Tm [2]: 41 °C

GTAAGCGAAAGCTGGTAC ((((((....)))..)))
folding enthalpy [1]: -11 kcal/mol | Tm [2]: 32.3 °C

GTAAGCGAAAGCTTCTAC ((((((....)))..)))
folding enthalpy [1]: -11.2 kcal/mol | Tm [2]: 33.6 °C

GTAAGGGGAAACCCTCAC ((.((((....)))).))
folding enthalpy [1]: -13.7 kcal/mol | Tm [2]: 30.2 °C

GTAAGTCGAAAGACGTAC (((.(((....))).)))
folding enthalpy [1]: -15.2 kcal/mol | Tm [2]: 47.1 °C

GTAAGTGAAAACTTAC ((((((....))))))
folding enthalpy [1]: -27.4 kcal/mol | Tm [2]: 48.7 °C

GTAAGTGGAAACACTCAC ((.((((....)))).))
folding enthalpy [1]: -15.4 kcal/mol | Tm [2]: 32.7 °C

GTAAGTGGAAACACTTGC (.(((((....))))).)
folding enthalpy [1]: -26.7 kcal/mol | Tm [2]: 45 °C

GTAAGTGGAAACATTTAC ((((.((....)).))))
folding enthalpy [1]: -25.6 kcal/mol | Tm [2]: 32.3 °C

GTAATACGAAAGTACTAC (((.(((....))).)))
folding enthalpy [1]: -16.9 kcal/mol | Tm [2]: 31.1 °C

GTAATAGCGAAAGCTTAC (((..(((....))))))
folding enthalpy [1]: -12.6 kcal/mol | Tm [2]: 30.2 °C

GTAATCCGAAAGGACTAC (((.(((....))).)))
folding enthalpy [1]: -25.6 kcal/mol | Tm [2]: 37.9 °C

GTAATCGAAAGATGCTAC ((((((....)))..)))
folding enthalpy [1]: -17.3 kcal/mol | Tm [2]: 30.2 °C

GTAATGCCGAAAGGCTAC (((..(((....))))))
folding enthalpy [1]: -9.18 kcal/mol | Tm [2]: 26.8 °C

GTAATGCGAAAGCAGTAC (((.(((....))).)))
folding enthalpy [1]: -30.6 kcal/mol | Tm [2]: 53.4 °C

GTAATGCGAAAGCATAC (((.(((....))))))
folding enthalpy [1]: -13.3 kcal/mol | Tm [2]: 46 °C

GTAATGGCGAAAGCCTAC (((..(((....))))))
folding enthalpy [1]: -7.82 kcal/mol | Tm [2]: 31.3 °C

GTAATTGAAAAATTAC ((((((....))))))
folding enthalpy [1]: -26.2 kcal/mol | Tm [2]: 40.3 °C

GTACAAGAAATTGTAC ((((((....))))))
folding enthalpy [1]: -32.5 kcal/mol | Tm [2]: 45 °C

GTACAAGGAAACCTGTAC (((((.(....).)))))
folding enthalpy [1]: -26.1 kcal/mol | Tm [2]: 38.2 °C

GTACACGAAAGTGAATAC ((((((....)))..)))
folding enthalpy [1]: -10.6 kcal/mol | Tm [2]: 28.6 °C

GTACACGAAAGTGACTAC ((((((....)))..)))
folding enthalpy [1]: -15.4 kcal/mol | Tm [2]: 37.2 °C

GTACACGAAAGTGCTTAC ((((((....)))..)))
folding enthalpy [1]: -11.9 kcal/mol | Tm [2]: 33.3 °C

GTACACGAAAGTGTAC ((((((....))))))
folding enthalpy [1]: -30.2 kcal/mol | Tm [2]: 68.3 °C

GTACACGGAAACGTGTAC (((((((....)))))))
folding enthalpy [1]: -37.7 kcal/mol | Tm [2]: 63.4 °C

GTACACGGAAACGTGTGC (.(((((....))))).)
folding enthalpy [1]: -27.1 kcal/mol | Tm [2]: 56.2 °C

GTACACTCGAAAGAGTAC (((..(((....))))))
folding enthalpy [1]: -13.8 kcal/mol | Tm [2]: 29.4 °C
